The subject of experiment [1] is Rattus norvegicus. The experiment in a line: Tested in vivo for ability to inhibit PAF-induced hypotension in rats by measuring the drop in mean arterial blood pressure(mmHg) after 3 minutes activity. The class given is functional. The gist of the method:
(§1)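 Male Sprague-Dawley rats (225 ± 2 g) under sodium pentobarbital (50 mg/kg ip). PAF 0.66 µg/kg injected; compounds 5 mg/kg iv given 3 min later at maximal blood pressure fall. Blood pressure changes recorded for 30 min after PAF, compared with vehicle controls (five rats per group).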

The test system of experiment [2] is Rattus norvegicus. Description: Tested in vivo for ability to inhibit PAF-induced hypotension in rats by measuring the drop in mean arterial blood pressure(mmHg) after 20 minutes activity. In kind it is functional. The gist of the method:
as §1

`CO/C(O)=C1\C(C)=NC(C)=C(C(=O)OCCSc2ccccc2)C1C` (configuration not stated): the values for the MABP in the experiment with Rattus norvegicus [1] and with Rattus norvegicus [2] were 30 mmHg and 14 mmHg, respectively.
For `CCO/C(O)=C1\C(C)=NC(C)=C(C(=O)OCCSCC)C1C` (configuration not stated), the MABP in the experiment on Rattus norvegicus [1] was 64 mmHg; in the experiment on Rattus norvegicus [2], 18 mmHg.
As to `CCSCCO/C(O)=C1\C(C)=NC(C)=C(C(=O)OC)C1C` (configuration not stated), the figures for the MABP with Rattus norvegicus [1] and in the experiment with Rattus norvegicus [2] were 68 mmHg and 32 mmHg, respectively.
`CC1=NC(C)=C(C(=O)OCCSc2ccccc2)C(C)/C1=C(\O)OCC1CCCO1` (configuration not stated): the MABP is 63 mmHg with Rattus norvegicus [1] and 21 mmHg in the experiment on Rattus norvegicus [2].
Turning to `CCCC1C(C(=O)OCCSC)=C(C)N=C(C)/C1=C(/O)OCC` (configuration not stated), the MABP with Rattus norvegicus [1] is 101 mmHg; in the experiment with Rattus norvegicus [2] it was 60 mmHg.
For `CC1=NC(C)=C(C(=O)OCCSc2ccccc2)C(C)/C1=C(\O)OC(C)C` (configuration not stated) the same measures were 78 mmHg and 27 mmHg.
As for `CO/C(O)=C1\C(C)=NC(C)=C(C(=O)OCCSC)C1C` (configuration not stated), the values for the MABP in the experiment on Rattus norvegicus [1] and in the experiment on Rattus norvegicus [2] were 51 mmHg and 5 mmHg, respectively.
Consider `CCO/C(O)=C1\C(C)=NC(C)=C(C(=O)OCCSC)C1CC` (configuration not stated), for which the MABP amounted to 77 mmHg in the experiment on Rattus norvegicus [1] and 36 mmHg with Rattus norvegicus [2].
Regarding `CCCC1C(C(=O)OCCSCC)=C(C)N=C(C)/C1=C(/O)OCC` (configuration not stated), the figures for the MABP in the experiment with Rattus norvegicus [1] and in the experiment on Rattus norvegicus [2] were 106 mmHg and 71 mmHg, respectively.
Regarding `CCO/C(O)=C1\C(C)=NC(C)=C(C(=O)OCCSC)C1C` (configuration not stated), the values for the MABP in the experiment with Rattus norvegicus [1] and in the experiment with Rattus norvegicus [2] were 88 mmHg and 29 mmHg, respectively.
With `CCO/C(O)=C1/C(C)=NC(C)=C(C(=O)OCCSc2ccccc2)C1C` (configuration not stated), the MABP in the experiment on Rattus norvegicus [1] came out at 52 mmHg; in the experiment on Rattus norvegicus [2], 23 mmHg.
